Results reported in ChEMBL document CHEMBL3272288, “Cannabinoids. Synthesis and central nervous system activity of 8-substituted 10-hydroxy-5,5-dimethyl-5H-[1]benzopyrano[4,3-c]pyridine and derivatives” (1977).
Calls of active or inactive are those of the source. The rule behind the calls is not given here.

What was measured:
Mus musculus [1] = experiment: Antianxiety activity in albino BALB/cJ mouse assessed as decrease in foot shock-induced fighting behavior at 10 mg/kg, po by tranquilizer activity test; type: functional
Felis catus [2] = experiment: Sedative-hypnotic activity in cat assessed as change in total sleep time at 1 mg/kg, po after 12 hrs; type: functional
Procedure, shortened: (§1)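 Total sleep time was recorded 12 h after drug, with two or more cats per dose. The value is the change in minutes from paired control experiments; a negative value means decreased sleep.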

Felis catus [3] = experiment: Sedative-hypnotic activity in cat assessed as change in total sleep time at 5 mg/kg, po after 12 hrs; type: functional; procedure, shortened: as §1
Rattus norvegicus [4] = experiment: Hyperexcitability activity in Long-Evens black-hooded rat assessed as behavioral responses to tactile stimulation at 10 mg/kg, po; type: functional, organism-based; design: dose 10 mg/kg
Procedure, shortened: (§2)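 Rats randomly split into groups of four, dosed orally, then held singly in a sound-attenuated room. At 1, 2, 3 and 4 h each was probed with a wooden rod and scored for exaggerated motor reaction, squeaking and biting (maximum 16 per response). Index is the summed score of the three responses divided by the maximum of 48.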

Mus musculus [5] = experiment: Analgesic activity in po dosed mouse assessed as inhibition of acetic acid-induced writhing; type: functional
Rattus norvegicus [6] = experiment: Analgesic activity in po dosed Sprague-Dawley rat by tail flick assay; type: functional
Rattus norvegicus [7] = experiment: Antianxiety activity in Long-Evens rat assessed as decrease in motor activity at 10 mg/kg, po by tranquilizer activity test; type: functional
Rattus norvegicus [8] = experiment: Antipsychotic activity in Long-Evens rat assessed as reduction in methamphetamine-induced hyperactivity at 10 mg/kg, po; type: functional
Mus musculus [9] = experiment: Antidepressant activity in mouse assessed as potentiation of (+/-)Dopa-induced motor responses at 5 mg/kg, po challenged with Dopa after 4 hrs compound treatment; type: functional, organism-based; design: dose 5 mg/kg
Canis familiaris = experiment: Antianxiety activity in po dosed beagle-like dog assessed as minimum dose required to produce moderate ataxia; type: functional, Canis lupus familiaris
Procedure, shortened: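 Minimum dose producing ataxia, with two or more dogs per dose.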

Rattus norvegicus [10] = experiment: Hyperexcitability activity in Long-Evens black-hooded rat assessed as behavioral responses to tactile stimulation at 80 mg/kg, po; type: functional, organism-based; design: dose 80 mg/kg; procedure, shortened: as §2
Rattus norvegicus [11] = experiment: Antipsychotic activity in Long-Evens rat assessed as increase in methamphetamine-induced hyperactivity at 5 mg/kg, po; type: functional
Rattus norvegicus [12] = experiment: Antianxiety activity in Long-Evens rat assessed as decrease in motor activity at 20 mg/kg, po by tranquilizer activity test; type: functional
Rattus norvegicus [13] = experiment: Antianxiety activity in Long-Evens rat assessed as decrease in motor activity at 2 mg/kg, po by tranquilizer activity test; type: functional
Rattus norvegicus [14] = experiment: Antianxiety activity in Long-Evens rat assessed as decrease in motor activity at 5 mg/kg, po by tranquilizer activity test; type: functional
Rattus norvegicus [15] = experiment: Antipsychotic activity in Long-Evens rat assessed as reduction in methamphetamine-induced hyperactivity at 5 mg/kg, po; type: functional
Mus musculus [16] = experiment: Antianxiety activity in albino BALB/cJ mouse assessed as decrease in foot shock-induced fighting behavior at 5 mg/kg, po by tranquilizer activity test; type: functional
Felis catus [17] = experiment: Sedative-hypnotic activity in cat assessed as change in total sleep time at 2.5 mg/kg, po after 12 hrs; type: functional; procedure, shortened: as §1
Rattus norvegicus [18] = experiment: Hyperexcitability activity in Long-Evens black-hooded rat assessed as behavioral responses to tactile stimulation at 20 mg/kg, po; type: functional, organism-based; design: dose 20 mg/kg; procedure, shortened: as §2
Rattus norvegicus [19] = experiment: Antipsychotic activity in Long-Evens rat assessed as reduction in methamphetamine-induced hyperactivity at 20 mg/kg, po; type: functional
Felis catus [20] = experiment: Sedative-hypnotic activity in cat assessed as change in total sleep time at 0.1 mg/kg, po after 12 hrs; type: functional; procedure, shortened: as §1
Felis catus [21] = experiment: Sedative-hypnotic activity in cat assessed as change in total sleep time at 0.25 mg/kg, po after 12 hrs; type: functional; procedure, shortened: as §1
Rattus norvegicus [22] = experiment: Antipsychotic activity in Long-Evens rat assessed as increase in methamphetamine-induced hyperactivity at 10 mg/kg, po; type: functional
Rattus norvegicus [23] = experiment: Antipsychotic activity in Long-Evens rat assessed as increase in methamphetamine-induced hyperactivity at 20 mg/kg, po; type: functional
Rattus norvegicus [24] = experiment: Antipsychotic activity in Long-Evens rat assessed as reduction in methamphetamine-induced hyperactivity at 2 mg/kg, po; type: functional
Felis catus [25] = experiment: Sedative-hypnotic activity in cat assessed as change in total sleep time at 0.5 mg/kg, po after 12 hrs; type: functional; procedure, shortened: as §1
Mus musculus [26] = experiment: Increase in foot shock-induced fighting behavior in albino BALB/cJ mouse at 5 mg/kg, po by tranquilizer activity test; type: functional

Row | SMILES | inhibition in vivo at 10 mg/kg (Mus musculus [1]) [%] | Activity (Rattus norvegicus [4]) | ED50 (Mus musculus [5]) [mg/kg] | ED50 (Rattus norvegicus [6]) [mg/kg] | inhibition in vivo at 10 mg/kg (Rattus norvegicus [7]) [%] | inhibition in vivo at 10 mg/kg (Rattus norvegicus [8]) [%] | Activity (Mus musculus [9]) | Activity (Canis familiaris) [mg/kg] | inhibition in vivo at 5 mg/kg (Rattus norvegicus [14]) [%] | inhibition in vivo at 5 mg/kg (Rattus norvegicus [15]) [%] | also measured
1 | CCCCCC(C)C(C)c1cc(OC)c2c(c1)OC(C)(C)c1ccncc1-2 (stereo not drawn) | 29 | inactive | 158 | > 200 | 37 | 12 | Active | 2 | – | – | Time (Felis catus [2]): 58 min; Time (Felis catus [3]): 102 min; Activity (Rattus norvegicus [10]): inactive; Activity (Rattus norvegicus [11]): 15%; inhibition in vivo at 20 mg/kg (Rattus norvegicus [12]): 46%
2 | CCCCCC(C)C(C)c1cc(OC(C)=O)c2c(c1)OC(C)(C)c1ccncc1-2 (stereo not drawn) | 48 | – | 3.3 | – | – | – | Active | <5 | 86 | 46 | inhibition in vivo at 2 mg/kg (Rattus norvegicus [13]): 43%
3 | CC(CCCc1ccc(F)cc1)c1cc(O)c2c(c1)OC(C)(C)c1ccncc1-2 (stereo not drawn) | – | – | 7.1 | 5.7 | – | – | Active | – | 34 | 40 | inhibition in vivo at 5 mg/kg (Mus musculus [16]): 58%
4 | CC(CCCc1ccc(F)cc1)c1cc(O)c2c(c1)OC(C)(C)c1cc[n+]([O-])cc1-2 (stereo not drawn) | 24 | inactive | > 10 | > 40 | – | – | Active | – | 18 | 16 | –
5 | CCCCCC(C)C(C)c1cc(OCC2CC2)c2c(c1)OC(C)(C)c1ccncc1-2 (stereo not drawn) | – | – | – | > 40 | – | 1 | Active | – | – | – | Time (Felis catus [17]): 105 min; Activity (Rattus norvegicus [18]): inactive; Activity (Rattus norvegicus [10]): inactive
6 | C=CCOc1cc(C(C)CCCc2ccc(F)cc2)cc2c1-c1cnccc1C(C)(C)O2 (stereo not drawn) | 17 | – | – | > 40 | – | 20 | Active | – | – | – | inhibition in vivo at 20 mg/kg (Rattus norvegicus [19]): 27%; Activity (Rattus norvegicus [18]): inactive
7 | CCCCCc1cc(O)c2c(c1)OC(C)(C)[C@@H]1CCC(C)=C[C@@H]21 [DRONABINOL] | – | – | 43 | 27.2 | 39 | – | Active | 4 | – | 15 | inhibition in vivo at 5 mg/kg (Mus musculus [16]): 36%; Time (Felis catus [2]): 29 min
8 | CCCCCC(C)C(C)c1cc(O)c2c(c1)OC(C)(C)c1ccncc1-2 (stereo not drawn) | 36 | – | 3.3 | 3.07 | – | – | Active | <1 | 79 | 61 | inhibition in vivo at 5 mg/kg (Mus musculus [16]): 29%; Time (Felis catus [20]): 225 min; Time (Felis catus [21]): 193 min
9 | CCCCCC(C)C(C)c1cc(OCCCN2CCOCC2)c2c(c1)OC(C)(C)c1ccncc1-2.Cl (stereo not drawn) | – | – | – | > 40 | – | – | Active | – | – | – | Activity (Rattus norvegicus [22]): 13%; Activity (Rattus norvegicus [23]): 28%; Time (Felis catus [3]): -11 min; Activity (Rattus norvegicus [18]): inactive; Activity (Rattus norvegicus [10]): inactive
10 | CCCCCC(C)C(C)c1cc(OC(=O)OCC)c2c(c1)OC(C)(C)c1ccncc1-2 (stereo not drawn) | 12 | – | 5.2 | – | – | – | Active | – | 93 | 66 | inhibition in vivo at 2 mg/kg (Rattus norvegicus [24]): 37%
11 | CCCCCC(C)C(C)c1cc(O)c2c(c1)OC(C)(C)c1cc[n+]([O-])cc1-2 (stereo not drawn) | 44 | inactive | 8.6 | > 40 | 40 | – | Active | – | 14 | – | Activity (Rattus norvegicus [22]): 12%; Time (Felis catus [25]): 59 min; Activity (Rattus norvegicus [11]): 42%
12 | C#CCOc1cc(C(C)C(C)CCCCC)cc2c1-c1cnccc1C(C)(C)O2 (stereo not drawn) | 6 | inactive | > 40 | > 40 | – | 31 | Active | 2 | 27 | – | Time (Felis catus [2]): 82 min; Time (Felis catus [3]): 114 min; inhibition in vivo at 20 mg/kg (Rattus norvegicus [19]): 42%
13 | CCCCCC(C)C(C)c1cc(OC(=O)CCCN2CCCCC2)c2c(c1)OC(C)(C)c1ccncc1-2.Cl (stereo not drawn) | – | Active | 4 | – | 63 | – | Active | – | 43 | 40 | Activity (Mus musculus [26]): 3%
14 | COc1cc(C(C)CCCc2ccc(F)cc2)cc2c1-c1cnccc1C(C)(C)O2 (stereo not drawn) | 65 | – | – | > 40 | – | 48 | Active | 10 | – | – | Time (Felis catus [3]): 121 min
15 | C#CCN1CCC2=C(C1)c1c(O)cc(C(C)CCCc3ccc(F)cc3)cc1OC2(C)C (stereo not drawn) | 47 | Active | 5.3 | 3.7 | 57 | – | Active | 1 | – | 25 | Time (Felis catus [25]): 99 min
16 | C#CCN1CCC2=C(C1)c1c(O)cc(C(C)C(C)CCCCC)cc1OC2(C)C (stereo not drawn) | – | – | 4.3 | 13.8 | 51 | – | Active | 1 | – | 59 | inhibition in vivo at 5 mg/kg (Mus musculus [16]): 48%; Time (Felis catus [20]): 100 min
17 | CCCCCC(C)C(C)c1cc(OCCCN2CCCCC2)c2c(c1)OC(C)(C)c1ccncc1-2.Cl (stereo not drawn) | – | – | – | > 40 | – | 15 | Active | – | – | – | Time (Felis catus [3]): -153 min; Activity (Rattus norvegicus [18]): inactive; Activity (Rattus norvegicus [10]): inactive
